CHOP inhibitor: inhibitors of CHOP promoter induction, primary screen, cell-based, unfolded protein response, luciferase reporter. hit rate 3.8% among 220,000. inhibition, % at 10 µM. CHO-K1 CHOP-promoter luciferase, tunicamycin-induced, 15-18 h;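 active = compounds that reduced the stress-induced luciferase reporter signal by more than about 70% of percent inhibition, limit read from the data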
CHOP UPR activ: activators of apoptotic CHOP UPR arm, primary screen, cell-based, CHO-CHOP luciferase reporter, luminescence, uHTS; UPR activation; percent of tunicamycin response over DMSO baseline; activation, % at 10 µM; hit rate 0.34% among 330,000; AID 449763, 2010;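 active = at 10 µM dose, activation of 40% or more, normalized to positive control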
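measured by = luciferase luminescence | assay system = CHO-CHOP cells, stable luciferase reporter of PERK-eIF2a-CHOP signalling | amount = 500 reporter cells seeded per well | timing = 6 h compound exposure at 37 °C after overnight seeding | controls = positive tunicamycin 10 µg/mL, negative DMSO alone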
UPR XBP1 act: activators of adaptive XBP1 UPR arm, primary screen, cell-based, CHO-XBP1 luciferase reporter, luminescence, uHTS; IRE1-XBP1 UPR activation; percent of tunicamycin response, DMSO as zero; activation, % at 20 µM; hit rate 0.33% among 330,000;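 active = versus positive control, 20 µM dose yields 30% or more activation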
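assay system = CHO-XBP1 luciferase reporter cells | amount = 1000 cells/well | buffer or medium = F12 plus 10% FBS | compound dosing = single point, 20 µM final compound, 1% DMSO | incubation = 16-18 h cell attachment at 37 °C, then 6 h compound exposure | detection = Steady-Glo luminescence read | controls = tunicamycin 10 µg/mL and vehicle-only wells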
Dynein transport: inhibitors of GR-EGFP nuclear translocation, primary screen, dynein cargo transport inhibitor project, imaging, high-content, 3617.4 mouse cells; test concentration mostly 20 µM; stimulated with dexamethasone, 1 µM; stronger effect = lower value; z-score, hits read low; hit rate 0.47% among 220,000;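 active = plate z-score of nuclear minus cytoplasmic receptor signal below a set negative limit, without overly bright fluorescence or cell loss, cut at about -3.5 in these data, passing the limit was not always enough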;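 note: z-score of nuclear minus cytoplasmic ring GR-EGFP intensity difference per well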
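Buffer or medium – tet-free medium with charcoal-stripped serum · Signal – automated 10x imaging of fixed Hoechst-stained cells · Also added – dexamethasone agonist, 1.0 µM final, for 30 min · Incubation – induction 48 h, compound 1 h, agonist 30 min · Read-out – GR-EGFP nuclear translocation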
T cruzi repl: inhibitors of intracellular T. cruzi growth, primary screen, luminescence, NIH3T3 host cells; T. cruzi beta-gal in NIH3T3, 90 h; inhibition, % (concentration not given with the values); hit rate 1.4% among 300,000;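 active = mean inhibition across valid replicates above about 55%, limit read from the data; inconclusive = mean below that limit but half or more replicates reach it; inactive = mean below it, under half of replicates reach it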;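 note: signal also drops with host cell toxicity which is not excluded here; higher percent means less beta-gal luminescence so fewer parasites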
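compound dosing = single 50 nL compound addition per well in DMSO | material = NIH/3T3 host cells with β-galactosidase reporter T. cruzi | input = 5,000 host fibroblasts per well | timing = ≥90 h infection period, 3 h prior cell attachment | read-out basis = percent inhibition of parasite-derived β-gal signal | detection = GalScreen β-gal luminescence, detergent lysis, 60 min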
L major viab: Leishmania major promastigote growth inhibition, primary screen; Leishmania major promastigotes, resazurin fluorescence viability; inhibition, % at 10 µM; hit rate 9% among 200,000; in the data active = inhibition above about 50%;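 note: promastigotes grown with compound for 44 hours at 28 °C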
Large screens that a line does not name were inactive. Only a selection was taken, and hits are over-represented in it overall.

O=C(N/N=C/c1cccnc1)c1ccc(CN2c3cccc4cccc(c34)S2(=O)=O)cc1	none
Cc1ccc(OCCn2c(NC(=O)c3ccco3)nc3ccccc32)cc1	none
CC(C)c1ccc(NC2CCCN(C(=O)c3cccs3)C2)cc1 (configuration not stated)	none (no result: CHOP inhibitor, Dynein transport, L major viab)
COc1ccc(C2=NC(=O)/C(=C\c3cc(OC)c(OC)c(OC)c3)O2)cc1	CHOP inhibitor 89 (no result: CHOP UPR activ, UPR XBP1 act, T cruzi repl)
COc1ccc2c(c1)-c1nc(/N=C/c3ccccc3O)sc1CC2	none
CCC(=O)c1ccc(OCC(=O)Nc2ccccc2N2CCCCC2)cc1	none (no result: CHOP inhibitor, Dynein transport, L major viab)
Cc1ccc(C)c(N2CCN(CC3CC=CCC3)CC2)c1 (configuration not stated)	CHOP inhibitor 72, L major viab 87
CCCNC(=O)C1CCC(CNS(=O)(=O)c2ccc3c(c2)N(C(C)=O)CCO3)CC1 (configuration not stated)	none (no result: CHOP inhibitor, Dynein transport, L major viab)
Cc1ccc(/C=C/C(=O)C2C(=O)c3ccccc3C2=O)cc1	CHOP inhibitor 95
Cc1ccc(-c2cc(C(F)F)n3ncc(C(=O)N4CCCc5ccccc54)c3n2)cc1	none
Cc1[nH][nH]c(=O)c1C(c1c(C)[nH][nH]c1=O)c1cn(Cc2ccc(F)cc2)c2ccccc12	L major viab 99 (no result: CHOP UPR activ, UPR XBP1 act, T cruzi repl)
COc1ccc(NC(=O)CN(C)C(=O)C2CCCO2)cc1 (configuration not stated)	none (no result: CHOP inhibitor, Dynein transport, T cruzi repl, L major viab)
O=C1CN(C(=O)COC(=O)c2ccc(Br)o2)c2ccccc2N1	none (no result: CHOP inhibitor, Dynein transport, T cruzi repl, L major viab)
COc1ccc(C2=C/C(=C\c3ccccc3OC(C)=O)C(=O)O2)cc1	none (no result: CHOP inhibitor, Dynein transport, L major viab)
COc1ccc(NC(=O)/C(=C/c2ccc3c(c2)OCO3)NC(C)=O)cc1	L major viab 71
CCC(NS(=O)(=O)c1ccc(OC)cc1)C(=O)NCCc1ccccc1 (configuration not stated)	none (no result: CHOP inhibitor, Dynein transport, L major viab)
COc1ccc(N(CCCN2C(=O)c3cccc4cccc(c34)C2=O)C(=O)c2ccncc2)cc1	T cruzi repl 55, L major viab 69
Nc1c2c(nc3sc4c(c13)CCCCC4)CCCCC2	L major viab 62.5
C#CCN(C)CC/C=C1\c2ccccc2CSc2ccccc21	L major viab 65
COc1ccc(NC(=S)N2C3CCC2CC(NC(=O)NC24CC5CC(CC(C5)C2)C4)C3)c(OC)c1 (configuration not stated)	none
O=S(=O)(/N=C(\Sc1ccccc1)c1ccccc1)c1ccc(Cl)cc1	none
O=C(CSC1=NCCN1)NC(c1ccccc1)c1ccccc1	L major viab 94
O=C(c1ccc(N2C(=O)C3C4CC(C(Br)C4Br)C3C2=O)cc1)N1CCCCC1 (configuration not stated)	none (no result: CHOP inhibitor, Dynein transport, L major viab)
CC1CCN(c2nc(CN3CCCCC3)nc3scc(-c4ccccc4)c23)CC1	L major viab 91
O=C(CCC1CCCN(C2C3CC4CC(C3)CC2C4)C1)NCc1ccc(F)c(F)c1 (configuration not stated)	L major viab 56.1
COC(=O)c1c(NC(=O)CN2C(=O)C(=O)N(C(C)C)C2=O)sc(C)c1C	none (no result: CHOP inhibitor, Dynein transport, T cruzi repl, L major viab)
Cc1cccc(-c2nnc3sc(-c4ccccc4)nn23)c1	CHOP inhibitor 77.0
Cc1ccc(S(=O)(=O)N/N=C\C=C\c2ccccc2)cc1	L major viab 83
O=C(COC(=O)C1CC2C=CC1C2)Nc1ccc2c(c1)OC(F)(F)O2 (configuration not stated)	CHOP inhibitor 90.7
O=C(NCCn1cc(SCc2ccc(F)cc2)c2ccccc21)c1c(F)cccc1F	none
COc1cc(C(=O)N[C@H](C(=O)NC(C)C23CC4CC(CC(C4)C2)C3)C(C)C)cc(OC)c1OC (some centres not stated)	CHOP inhibitor 74.8
COc1cc(C)c(CN2CCN(CC(=O)Nc3ccccc3C(=O)NC3CC3)CC2)cc1OC	none (no result: CHOP inhibitor, Dynein transport, T cruzi repl, L major viab)
CCCCC(=NCCc1c(C)[nH]c2ccc(OC)cc12)C1=C(O)CC(c2ccccc2)CC1=O (configuration not stated)	none
CCCCCCC(=O)N=Nc1c(O)[nH]c2ccc([N+](=O)[O-])cc12	L major viab 78
O=C(C1CCN(CCCc2ccccc2)CC1)N(CCc1ccccc1)Cc1ccccc1	L major viab 91
Cc1cc(C)cc(-n2c(C)cc(C(=S)N3CCOCC3)c2C)c1	L major viab 55
OC(COc1ccc(C2C=CCC2)cc1)CN1CCCCC1 (configuration not stated)	L major viab 97.0
CN1CCN(S(=O)(=O)c2ccc(NC(=S)NC(=O)c3ccccc3)cc2)CC1	none
CCOc1ccc(NC(=O)CN(C)C(=O)CCCOc2ccc(Cl)c(C)c2)cc1OCC	none (no result: CHOP inhibitor, Dynein transport, L major viab)
CCN(CC(=O)Nc1cc(Cl)cc(Cl)c1)CC(=O)NC1CCS(=O)(=O)C1 (configuration not stated)	none (no result: CHOP inhibitor, Dynein transport, T cruzi repl, L major viab)
CCC(C)NC(=O)CN(c1ccc(Cl)c(Cl)c1)S(C)(=O)=O (configuration not stated)	none
COc1cc(S(=O)(=O)NCCOC23CC4CC(CC(C4)C2)C3)c(OC)cc1Cl	none
Cc1ccc2[nH]c3c(=O)n(CCN4CCNCC4)cnc3c2c1	none
COc1ccc(S(=O)(=O)N2CCCN(CC(=O)Nc3cc(NC(C)=O)ccc3OC)CC2)cc1	none
CN1CCC(N(C)S(=O)(=O)c2ccc(NC(=O)COc3ccc(F)cc3)cc2)CC1	T cruzi repl 58 (no result: CHOP inhibitor, Dynein transport, L major viab)
CC(NC(=O)COC(=O)c1cccc(S(=O)(=O)N2CCCC2)c1)c1ccccc1 (configuration not stated)	none (no result: CHOP inhibitor, Dynein transport, T cruzi repl, L major viab)
CCn1cc(C(=O)NCCCOC(C)C)c(=O)c2cc(S(=O)(=O)N3CCOCC3)ccc21	none (no result: CHOP inhibitor, Dynein transport, L major viab)
Cc1cc(Cl)cc(C)c1OCCCCN1CCOCC1	L major viab 100
COc1ccc(NS(=O)(=O)c2cccc(NC(=O)c3ccc(S(=O)(=O)N4CCCCCC4)cc3)c2)cc1	CHOP inhibitor 75.0, L major viab 97.1
CSCCC(NC(=O)c1ccc([N+](=O)[O-])cc1Cl)C(=O)OC(C)C(=O)NCc1ccco1 (configuration not stated)	none (no result: CHOP inhibitor, Dynein transport, L major viab)
c1ccc2c(c1)CCN(c1nc(CN3CCOCC3)nc3sc4c(c13)CCCC4)C2	CHOP inhibitor 85
COc1ccc(Nc2nc(NC(C)(C)C)nc(N3CCOCC3)n2)c(OC)c1	T cruzi repl 59.3
O=C(CN1c2cccc3cccc(c23)S1(=O)=O)Nc1ccc(F)c(F)c1F	none (no result: CHOP inhibitor, Dynein transport, T cruzi repl, L major viab)
CCC1(c2ccc(Cl)cc2)NC(=O)N(CC(=O)NC2CCCC(C)C2C)C1=O (configuration not stated)	none (no result: CHOP inhibitor, Dynein transport, T cruzi repl, L major viab)
COc1cc(-c2nnc(CSc3nnc(Nc4ccc(Oc5ccccc5)cc4)s3)o2)cc(OC)c1OC	L major viab 77
COc1ccc(Br)cc1C(=O)Nc1ccccc1N1CCN(C(=O)c2ccccc2)CC1	T cruzi repl 59, L major viab 55
Cc1ccc(NC(=O)c2ccc(-c3nn(C)c(=O)c4ccccc34)cc2)c(C)c1	none
COc1ccc(Nc2c3c(nc4ccccc24)CCC3)cc1	none (no result: CHOP inhibitor, Dynein transport, L major viab)
CC1CCC(C(C)C)C(OCC(O)CNC(C)(C)C)C1 (configuration not stated)	none

Screens deposited in PubChem by several laboratories.
